Experimental data: ChEMBL document CHEMBL1139836, “Development of orally bioavailable and CNS penetrant biphenylaminocyclopropane carboxamide bradykinin B1 receptor antagonists” (J Med Chem, 2007)
Several values for one entry are separate records, joined by “and”; a condition that tells them apart may be missing. Equal entries are not always repeated.

Assays:
LLC-PK1 [1] = experiment: Ratio of transport from basolateral to apical over apical to basolateral in LLC-PK1 cells expressing human MDR1; assay type: ADME, cell-based, Sus scrofa; details: pig
Procedure, shortened: (§1)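 LLC-PK1 cells expressing human MDR1, grown in M199 with 10% FBS on 96-well filters and used on day 4. Equilibrated 30 min in HBSS with 1 mM HEPES, then test compound at 5 µM. 1 µM verapamil served as P-gp substrate control. Transport in both directions measured in triplicate by LC/MS/MS or scintillation.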

human MDR1 (P-gp) = experiment: (§2) Apparent permeability in LLC-PK1 cells expressing human MDR1; assay type: ADME, cell-based, Sus scrofa; details: pig, LLC-PK1; procedure, shortened: as §1
[2] = Oral bioavailability in Sprague-Dawley rat at 10 mg/kg, po and 2 mg/kg, iv; assay type: ADME, organism-based; details: in vivo
Procedure, shortened: (§3)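 Sprague-Dawley rats, n = 3, dosed orally at 10 mg/kg and iv at 2 mg/kg. F% from oral versus iv exposure; half-life in hours, clearance in mL/min/kg.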

[3] = Half life in Sprague-Dawley rat at 10 mg/kg, po and 2 mg/kg, iv; assay type: ADME, organism-based; details: in vivo; procedure, shortened: as §3
[4] = Clearance in Sprague-Dawley rat at 10 mg/kg, po and 2 mg/kg, iv; assay type: ADME, organism-based; details: in vivo; procedure, shortened: as §3
B1 bradykinin receptor [5] = biological target: T1, B1 bradykinin receptor (Homo sapiens, UniProt P46663); experiment: Displacement of [3H]des-Arg10 Leu9 kallidin from human bradykinin B1 receptor expressed in CHO cells; assay type: cell-based
T1 sequence (P46663 whole entry): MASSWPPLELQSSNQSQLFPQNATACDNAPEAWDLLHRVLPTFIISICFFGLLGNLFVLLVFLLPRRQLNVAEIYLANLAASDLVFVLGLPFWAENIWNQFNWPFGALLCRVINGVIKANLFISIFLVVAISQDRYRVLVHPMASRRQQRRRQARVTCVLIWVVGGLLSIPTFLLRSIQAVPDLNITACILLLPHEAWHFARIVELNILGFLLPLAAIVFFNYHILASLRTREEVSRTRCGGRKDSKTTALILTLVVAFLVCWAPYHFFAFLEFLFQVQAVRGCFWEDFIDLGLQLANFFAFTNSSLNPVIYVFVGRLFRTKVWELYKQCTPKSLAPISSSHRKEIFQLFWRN
Procedure, shortened: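 Membranes from CHO cells stably expressing human B1, used at 0.2 mg/mL protein in pH 7.4 HEPES/NaCl/KCl buffer with 100 nM enalaprilat, 140 µg/mL bacitracin and 0.1% BSA. Radioligand 0.2 nM [3H]des-arg10 leu9 kallidin, 2% DMSO final, incubated 60 min at 22 °C, then filtered and counted. Nonspecific binding defined with 1 µM des-arg10 kallidin. Ki values, at least two experiments averaged.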

[6] = Lipophilicity, Log P of the compound; assay type: physicochemical; details: octanol/water
B2 bradykinin receptor = biological target: T2, B2 bradykinin receptor (Homo sapiens, UniProt P30411); experiment: Inhibition of human bradykinin B2 receptor
T2 sequence (P30411 whole entry): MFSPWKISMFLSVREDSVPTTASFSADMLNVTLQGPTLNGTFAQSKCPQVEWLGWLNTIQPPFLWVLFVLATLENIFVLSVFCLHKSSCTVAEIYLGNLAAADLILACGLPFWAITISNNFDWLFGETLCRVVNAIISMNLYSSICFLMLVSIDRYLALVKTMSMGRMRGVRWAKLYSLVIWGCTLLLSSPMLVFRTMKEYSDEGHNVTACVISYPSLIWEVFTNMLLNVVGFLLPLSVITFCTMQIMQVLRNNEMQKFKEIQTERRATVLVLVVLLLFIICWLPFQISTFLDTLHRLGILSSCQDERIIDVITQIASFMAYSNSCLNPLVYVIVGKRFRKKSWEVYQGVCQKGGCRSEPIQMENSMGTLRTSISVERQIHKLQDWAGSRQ
Procedure, shortened: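 Human B2 receptor expressed in CHO cells, membrane binding with 1 nM [3H]bradykinin, 2% DMSO final, 60 min at 22 °C, then filtered and counted. Nonspecific binding defined with 1 µM bradykinin. Ki reported.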

B1 bradykinin receptor [7] = biological target: T1, B1 bradykinin receptor; experiment: Activity at human bradykinin B1 receptor assessed as inhibition of Des-arg kallidin-induced increase of cytosolic calcium in CHO cells by FLIPR; assay type: functional, cell-based
Procedure, shortened: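 CHO cells stably expressing human B1 receptor, seeded 25 000/well and grown overnight at 37 °C, then loaded 60 min at 37 °C with 4 µM fluo-3 AM and 1 mM probenecid. Antagonist added 2 min before 3 nM des-arg10 kallidin, run at 37 °C. At least eight concentrations per curve give IC50. At least two experiments averaged.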

Liver microsomes [8] = experiment: Stability in rat liver microsomes; assay type: ADME, Microsome
[9] = Stability in dog liver microsomes; assay type: ADME, Canis lupus familiaris, Microsome
[10] = Stability in monkey liver microsomes; assay type: ADME, Macaca mulatta, Microsome; details: rhesus monkey
Liver microsomes [11] = experiment: Stability in human liver microsomes; assay type: ADME, Microsome
[12] = Stability in rat hepatocytes; assay type: ADME, cell-based, Hepatocyte
[13] = Stability in human hepatocytes; assay type: ADME, cell-based, Hepatocyte
[14] = Oral bioavailability in Mongrel dog at 3 mg/kg, po and 1 mg/kg, iv; assay type: ADME, organism-based, Canis lupus familiaris; details: in vivo
Procedure, shortened: (§4)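 Mongrel dogs, n = 2, dosed orally at 3 mg/kg and iv at 1 mg/kg. F%, half-life in hours, clearance in mL/min/kg.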

[15] = Half life in Mongrel dog at 3 mg/kg, po and 1 mg/kg, iv; assay type: ADME, organism-based, Canis lupus familiaris; details: in vivo; procedure, shortened: as §4
[16] = Clearance in Mongrel dog at 3 mg/kg, po and 1 mg/kg, iv; assay type: ADME, organism-based, Canis lupus familiaris; details: in vivo; procedure, shortened: as §4
[17] = Oral bioavailability in rhesus monkey at 3 mg/kg, po and 1 mg/kg, iv; assay type: ADME, organism-based, Macaca mulatta; details: in vivo
Procedure, shortened: (§5)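 Rhesus monkeys, n = 2, dosed orally at 3 mg/kg and iv at 1 mg/kg. F%, half-life in hours, clearance in mL/min/kg.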

[18] = Half life in rhesus monkey at 3 mg/kg, po and 1 mg/kg, iv; assay type: ADME, organism-based, Macaca mulatta; details: in vivo; procedure, shortened: as §5
[19] = Clearance in rhesus monkey at 3 mg/kg, po and 1 mg/kg, iv; assay type: ADME, organism-based, Macaca mulatta; details: in vivo; procedure, shortened: as §5
LLC-PK1 [20] = experiment: as §2; assay type: ADME, cell-based, Sus scrofa; details: pig, llc-pk1; procedure, shortened: as §1

Compound | Ratio (LLC-PK1 [1]) | Papp (human MDR1 (P-gp)) | bioavailability [2] | half-life [3] | clearance [4] | Ki (B1 bradykinin receptor [5]) | IC50 (B2 bradykinin receptor) | further results
COC(=O)c1c(F)cccc1-c1ccc([C@@H](C)NC(=O)C2(NC(=O)CC(F)(F)F)CC2)c(F)c1 | 8.6 | 25 ×10⁻⁶ cm/s | 14% | 1.44 h | 25 mL/min/kg | 0.13 nM | – | –
COC(=O)c1ccccc1-c1ccc([C@@H](C)NC(=O)C2(NC(=O)C(F)(F)F)CC2)c(F)c1 | 2.2 | 34 ×10⁻⁶ cm/s | – | – | – | 10.3 nM | – | –
COC(=O)c1c(F)cccc1-c1ccc([C@@H](C)NC(=O)C2(NC(=O)C(F)(F)Cl)CC2)c(F)c1 | 2.5 | 34 ×10⁻⁶ cm/s | – | – | – | 0.81 nM | – | –
COC(=O)c1c(F)cccc1-c1ccc(CNC(=O)C2(NC(=O)C(F)F)CC2)c(F)c1 | 3.4 | 33 ×10⁻⁶ cm/s | – | – | – | 13.5 nM | > 10000 nM | logP [6]: 2.4
C[C@@H](NC(=O)C1(NC(=O)C(F)(F)F)CC1)c1ccc(-c2cccc(F)c2C(F)(F)F)cc1F | 2 | 32 ×10⁻⁶ cm/s | 30% | 2.6 h | 10 mL/min/kg | 1.44 nM | – | IC50 (B1 bradykinin receptor [7]): 7.3 nM
COC(=O)c1c(F)cccc1-c1ccc(CNC(=O)C2(NC(=O)CC(F)(F)F)CC2)c(F)c1 | 18.4 | 23 ×10⁻⁶ cm/s | – | – | – | 0.81 nM | > 10000 nM | logP [6]: 2.9
COC(=O)c1c(F)cccc1-c1ccc(CNC(=O)C2(NC(=O)C(C)(Cl)Cl)CC2)c(F)c1 | – | – | – | – | – | 119 nM | > 10000 nM | –
COC(=O)c1c(F)cccc1-c1ccc(CNC(=O)C2(NC(=O)C(F)(F)C(F)(F)F)CC2)c(F)c1 | 2.2 | 31 ×10⁻⁶ cm/s | – | – | – | 2.95 nM | > 10000 nM | –
COC(=O)c1c(F)cccc1-c1ccc(CNC(=O)C2(NC(=O)C(Cl)Cl)CC2)c(F)c1 | 2.8 | 21 ×10⁻⁶ cm/s | – | – | – | 0.54 nM | > 10000 nM | logP [6]: 2.8
COC(=O)c1c(F)cccc1-c1ccc([C@@H](C)NC(=O)C2(NC(=O)C(F)(F)F)CC2)c(F)c1 | 2.3 | 28 ×10⁻⁶ cm/s | 21% | 0.5 h | 42 mL/min/kg | 0.57 nM | – | Stability (Liver microsomes [8]): Stable; Stability [9]: Stable; Stability [10]: Stable; Stability (Liver microsomes [11]): Stable; Stability [12]: Stable; Stability [13]: Stable; IC50 (B1 bradykinin receptor [7]): 1.9 nM; bioavailability [14]: 5%; half-life [15]: 1.7 h; clearance [16]: 21 mL/min/kg; bioavailability [17]: 2%; half-life [18]: 2.2 h; clearance [19]: 28 mL/min/kg
COC(=O)c1c(F)cccc1-c1ccc(CNC(=O)C2(NC(=O)C(F)(F)Cl)CC2)c(F)c1 | 2.8 | 29 ×10⁻⁶ cm/s | – | – | – | 2.5 nM | > 10000 nM | –
COC(=O)c1c(F)cccc1-c1ccc([C@@H](C)NC(=O)C2(NC(=O)C(F)F)CC2)c(F)c1 | 3.2 | 31 ×10⁻⁶ cm/s | – | – | – | 0.4 nM | – | –
C[C@@H](NC(=O)C1(NC(=O)C(F)(F)F)CC1)c1ccc(-c2cccc(F)c2-c2nnnn2C)cc1F | 15.5 | 19 ×10⁻⁶ cm/s | – | – | – | 62.5 nM | – | –
CCOC(=O)c1c(Cl)cccc1-c1ccc([C@@H](C)NC(=O)C2(NC(=O)C(F)(F)F)CC2)c(F)c1 | – | – | 45% | 1.1 h | 8.4 mL/min/kg | 1.35 nM | – | IC50 (B1 bradykinin receptor [7]): 9.1 nM
COC(=O)c1c(F)cccc1-c1ccc([C@H](C)NC(=O)C2(NC(=O)CC(F)(F)F)CC2)c(F)c1 | – | – | – | – | – | 22 nM | – | –
C[C@@H](NC(=O)C1(NC(=O)C(F)(F)F)CC1)c1ccc(-c2cccc(Cl)c2-c2nnn(C)n2)cc1F | – | – | 50% | 0.7 h | 12 mL/min/kg | 0.66 nM | – | –
COC(=O)c1c(F)cccc1-c1ccc([C@@H](C)NC(=O)C2(NC(C)=O)CC2)c(F)c1 | 8.6 | 21 ×10⁻⁶ cm/s | – | – | – | 0.93 nM | – | –
C[C@@H](NC(=O)C1(NC(=O)C(F)(F)F)CC1)c1ccc(-c2cccc(F)c2-c2nnn(C)n2)cc1F | – | – | 48% | 0.7 h | 11 mL/min/kg | 0.6 nM | – | IC50 (B1 bradykinin receptor [7]): 0.65 nM
CCC(=O)c1c(Cl)cccc1-c1ccc([C@@H](C)NC(=O)C2(NC(=O)C(F)(F)F)CC2)c(F)c1 | 1.6 | 27 ×10⁻⁶ cm/s | – | – | – | 1.95 nM | – | –
COC(=O)c1c(F)cccc1-c1ccc(CNC(=O)C2(NC(C)=O)CC2)c(F)c1 | 6.3 | 24 ×10⁻⁶ cm/s | – | – | – | 11.6 nM | > 10000 nM | –
COC(=O)c1c(F)cccc1-c1ccc(CNC(=O)C2(NC(=O)C(F)Cl)CC2)c(F)c1 (stereo unspecified) | – | – | – | – | – | 2.8 nM | > 10000 nM | –
Cc1noc(-c2c(F)cccc2-c2ccc([C@@H](C)NC(=O)C3(NC(=O)C(F)(F)F)CC3)c(F)c2)n1 | 5.6 | 37 ×10⁻⁶ cm/s | 27% | 0.35 h | 28 mL/min/kg | 0.51 nM | – | IC50 (B1 bradykinin receptor [7]): 0.89 nM; bioavailability [14]: 35%; half-life [15]: 3.9 h; clearance [16]: 6 mL/min/kg; bioavailability [17]: 22%; half-life [18]: 2.9 h; clearance [19]: 15 mL/min/kg
COC(=O)c1c(F)cccc1-c1ccc(CNC(=O)C2(NC(=O)C(F)(F)F)CC2)c(F)c1 | 4.1 | 23 ×10⁻⁶ cm/s | – | – | – | 1.47 nM | > 10000 nM | logP [6]: 2.7
COC(=O)c1c(F)cccc1-c1ccc([C@@H](C)NC(=O)C2(NC(=O)C(F)(F)C(F)(F)F)CC2)c(F)c1 | 1.4 and 3.7 | 31 ×10⁻⁶ cm/s | 44% | 0.34 h | 27 mL/min/kg | 1.6 nM and 0.68 nM | – | Papp (LLC-PK1 [20]): 28 ×10⁻⁶ cm/s
